Results published in paper PMC11261619 (Journal of Agricultural and Food Chemistry, 2024).

Assays:
[1] = molecular target: T1, human OR11A1 (Homo sapiens, UniProt Q9GZK7); experiment: cAMP luminescence; format: cell-based; details: for KFO screening signal on human OR11A1 relative to 3σ-threshold: each KFO 300 μmol/L, triplicate, normalized to response of OR11A1 to geosmin; for Concentration-dependent activation of OR11A1 (concentration–response validation): normalized to OR1A1 response to (R)-(−)-carvone (30 μmol/L), n = 3
T1 sequence (Q9GZK7 1-315): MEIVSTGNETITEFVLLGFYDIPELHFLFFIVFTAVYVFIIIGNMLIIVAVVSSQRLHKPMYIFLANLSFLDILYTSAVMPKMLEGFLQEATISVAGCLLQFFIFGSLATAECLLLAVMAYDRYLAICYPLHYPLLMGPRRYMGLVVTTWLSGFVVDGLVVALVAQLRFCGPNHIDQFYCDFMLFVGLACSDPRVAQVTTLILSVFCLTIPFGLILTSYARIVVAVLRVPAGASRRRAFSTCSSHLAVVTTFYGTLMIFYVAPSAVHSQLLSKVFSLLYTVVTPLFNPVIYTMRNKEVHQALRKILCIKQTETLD

[2] = molecular target: T2, doOR11A1 (Dipodomys ordii, UniProt A0A1S3GF11); experiment: cAMP luminescence; format: cell-based, Kangaroo rat (Dipodomys ordii)
T2 sequence (A0A1S3GF11 1-311): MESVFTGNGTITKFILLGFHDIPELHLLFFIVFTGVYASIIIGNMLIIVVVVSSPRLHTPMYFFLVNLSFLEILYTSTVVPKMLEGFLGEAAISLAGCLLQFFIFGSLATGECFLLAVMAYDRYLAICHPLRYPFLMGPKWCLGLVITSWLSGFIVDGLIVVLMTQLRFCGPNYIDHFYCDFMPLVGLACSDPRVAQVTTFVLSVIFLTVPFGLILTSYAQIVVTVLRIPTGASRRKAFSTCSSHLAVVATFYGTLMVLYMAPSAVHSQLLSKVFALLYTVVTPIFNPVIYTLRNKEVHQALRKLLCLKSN
Outline: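 HEK-293 cells (DMEM, 4.5 g/L glucose, 10% FBS, 2 mM L-glutamine, penicillin/streptomycin; 37 °C, 5% CO2) co-transfected via ViaFect with the ortholog coding region in IL-6-HaloTag-pFN210A and pGloSensor-22F. Luminescence was averaged before and after odorant application, then baseline-subtracted and mock-subtracted. Responses were normalized to OR1A1 response to (R)-(−)-carvone (30 μmol/L). EC50 came from nonlinear sigmoidal regression; mean ± SD, n = 3–6 independent transfections.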

SMILES | KFO screening signal on human OR11A1 relative to 3σ-threshold [1] | Concentration-dependent activation of OR11A1 (concentration–response validation) [1] | Sensitivity of kangaroo rat receptor compared to its human ortholog ([2]; doOR11A1 vs human OR11A1) | Sensitivities of OR11A1 homologues across species compared to the human receptor ([2]; homologues across species vs human OR11A1) | Efficacy of response to geosmin among OR11A1 orthologs ([2]; normalized to OR1A1 response to (R)-(−)-carvone (30 μmol/L))
C=Cc1ccc(O)cc1 [4-ethenylphenol] | above the 3σ-threshold | could not be validated |  |  | 
CSCCCO [methionol, 3-(methylsulfanyl) Propanol (methionol)] | reached the 3σ-threshold | could not be validated |  |  | 

The remaining lines, values ahead:

KFO screening signal on human OR11A1 relative to 3σ-threshold [1] | Concentration-dependent activation of OR11A1 (concentration–response validation) [1] | Sensitivity of kangaroo rat receptor compared to its human ortholog ([2]; doOR11A1 vs human OR11A1) | Sensitivities of OR11A1 homologues across species compared to the human receptor ([2]; homologues across species vs human OR11A1) | Efficacy of response to geosmin among OR11A1 orthologs ([2]; normalized to OR1A1 response to (R)-(−)-carvone (30 μmol/L)) | SMILES
reached the 3σ-threshold | could not be validated |  |  |  | CC12CCC(CC1)C(C)(C)O2 [1,8-cineol]
above the 3σ-threshold | could not be validated |  |  |  | CCCCC(=O)OCC [ethyl pentanoate]
 |  | more than 100 fold | up to 100 fold | most effective responder | C[C@H]1CCC[C@@]2(C)CCCC[C@]12O [geosmin, (4S,4aS,8aR)-4,8a-dimethyloctahydronaphthalen-4a(2H)-ol]
